Measurements taken from ChEMBL document CHEMBL4177589, “In silico analysis and in vitro evaluation of immunogenic and immunomodulatory properties of promiscuous peptides derived from Leishmania infantum eukaryotic initiation factor” (2017).
Active and inactive are the calls of the source. The rule behind the calls is not given here.

Columns and labels:
Splenocyte = assay: Induction of cell proliferation in splenocytes isolated from BALB/c mouse infected with Leishmania major MRHO/SU/59/P, zymodeme LV39 assessed as increase in [3H]-thymidine incorporation at 1 to 10 ug/ml […] and measured after 18 hrs by liquid scintillation counter method; assay type: functional, cell-based
Summary of the method: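 Female BALB/c mice were infected subcutaneously with 2×10^6 stationary-phase L. major promastigotes. Splenocytes were taken one month later and plated in triplicate at 2×10^6 cells/mL with peptide at 1, 5 or 10. Cultures ran 96 h at 37°C, 5% CO2, with 3H-thymidine (2 µCi/mL) added for the last 18 h and read by scintillation. The result is Δcpm against medium wells; Δcpm >2000 with SI >2 counted as positive.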

BMDC [1] = assay: Immunomodulatory activity in LPS stimulated BALB/c mouse bone marrow-derived dendritic cells assessed as increase in IL-12 level at 10 ug/ml after 24 hrs by FACS analysis (reference value: 44%); assay type: functional
BMDC [2] = assay: Immunomodulatory activity in […] mouse bone marrow-derived dendritic cells assessed as up-regulation of co-stimulatory molecules at 10 ug/ml after 24 hrs by FACS analysis; assay type: functional, cell-based
BMDC [3] = assay: Immunomodulatory activity in LPS stimulated BALB/c mouse bone marrow-derived dendritic cells assessed as increase in IFN-gamma level at 10 ug/ml after 24 hrs by FACS analysis (reference value: 20%); assay type: functional
BMDC [4] = assay: Immunomodulatory activity in LPS stimulated BALB/c mouse bone marrow-derived dendritic cells assessed as increase in IL-4 level at 10 ug/ml after 24 hrs by FACS analysis (reference value: 48%); assay type: functional
BMDC [5] = assay: Immunomodulatory activity in LPS stimulated BALB/c mouse bone marrow-derived dendritic cells assessed as increase in IL-10 level at 10 ug/ml after 24 hrs by FACS analysis (reference value: 27%); assay type: functional
BMDC [6] = assay: Immunomodulatory activity in […] mouse bone marrow-derived dendritic cells assessed as increase in IL-12 level at 10 ug/ml after 24 hrs by FACS analysis; assay type: functional, cell-based
BMDC [7] = assay: Immunomodulatory activity in […] mouse bone marrow-derived dendritic cells assessed as increase in IL-10 level at 10 ug/ml after 24 hrs by FACS analysis; assay type: functional, cell-based
BMDC [8] = assay: Immunomodulatory activity in LPS stimulated BALB/c mouse bone marrow-derived dendritic cells assessed as up-regulation of TNF-alpha mRNA expression at 10 ug/ml after 2 to 12 hrs by qPCR analysis; assay type: functional, cell-based
Summary of the method: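 Day-9 BM-DCs (5×10^6 per group) were cultured with peptide for 2, 6 and 12 h, with LPS and medium controls. TNF-α mRNA was measured by RT and semi-quantitative PCR, and products were run on 2% agarose gels. Band densitometry was normalised to β-actin and given as arbitrary units, from three independent experiments.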

BMDC [9] = assay: Immunomodulatory activity in LPS stimulated BALB/c mouse bone marrow-derived dendritic cells assessed as increase in surface CD80 expression at 10 ug/ml after 24 hrs by FACS analysis (reference value: 26%)
BMDC [10] = assay: Immunomodulatory activity in LPS stimulated BALB/c mouse bone marrow-derived dendritic cells assessed as increase in surface CD86 expression at 10 ug/ml after 24 hrs by FACS analysis (reference value: 58%)

Substance | Activity (Splenocyte) | Activity (BMDC [1]) | also measured
H-FLDDQPGVRPIPSFDDM-OH | Active | inactive | 
H-IQQRAIAPFTRGGDII-OH | Active | 65% | Activity (BMDC [2]): Active; Activity (BMDC [3]): 40%; Activity (BMDC [4]): 64%; Activity (BMDC [5]): 43%; Activity (BMDC [6]): Active; Activity (BMDC [7]): Active; Activity (BMDC [8]): Active; Activity (BMDC [9]): 43%; Activity (BMDC [10]): 77%
H-KPSSIQQRAIAPFTRGG-OH | Active | inactive | 
H-PKDIQVALFSATMPEEVL-OH | Active | inactive | 
H-TRELALQTAEVISRIGE-OH | Active | inactive | 
